Measured values taken from ChEMBL document CHEMBL1125370, “Cardiotonic agents. Synthesis and cardiovascular properties of novel 2-arylbenzimidazoles and azabenzimidazoles” (J Med Chem, 1992).
Active and inactive are the calls of the source. No cut-off for these calls is given here.

Key:
Canis familiaris [1] = assay: In vivo hypotension in anesthetized dog, expressed as the dose of the drug producing a 25% decrease in diastolic arterial pressure (DAP) from control value.; type: functional; conditions: Canis lupus familiaris, Artery
Canis familiaris [2] = assay: In vivo contractility in anesthetized dog expressed as dose which produced a 50% increase in dP/dt max from the control value.; type: functional; conditions: Canis lupus familiaris
Canis familiaris [3] = assay: In vivo contractility in conscious dog expressed as dose which produced a 50% increase in dP/dt max from the control value; type: functional; conditions: Canis lupus familiaris
Procedure, shortened: (§1)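 Male beagles (12–15 kg) carried a Königsberg transducer implanted in the left ventricle to record dP/dt max and arterial pressure. Drug or placebo was given by gastric tube as a 1% gum arabic suspension. Effects were followed for 5 h.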

Cavia porcellus [4] = organism: Cavia porcellus; assay: In vitro inotropic activity in isolated left atria from guinea pig.; type: functional
Procedure, shortened: (§2)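 Isolated left atria preparation. Tension max is the maximal increase in developed tension. Bracketed values give the maximal concentration used, and no effect was recorded up to that concentration. Values are means ± SEM.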

Cavia porcellus [5] = organism: Cavia porcellus; assay: In vitro inotropic activity expressed as the maximal increase in developed tension in isolated left atria from guinea pig.; type: functional; procedure, shortened: as §2
Cavia porcellus [6] = organism: Cavia porcellus; assay: The compound was tested in vitro for chronotropic activity in isolated right atria from guinea pig; type: functional
Procedure, shortened: (§3)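 Isolated right atria, chronotropic read-out. Rate max is the maximal increase in rate, in beat/min. It comes from three to six experiments and was not calculated when rate max was below 30 beat/min. Bracketed values give the maximal concentration used. Means ± SEM.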

Cavia porcellus [7] = organism: Cavia porcellus; assay: The compound was tested in vitro for chronotropic activity expressed as the maximal increase in beat/min in isolated right atria from guinea pig
Canis familiaris [8] = assay: In vivo hypotension in anesthetized dog expressed as the dose of the drug producing a 25% decrease in DAP from control valueNo effect at a maximal concentration of 50 uM; type: functional; conditions: Canis lupus familiaris
Cavia porcellus [9] = organism: Cavia porcellus; assay: The compound was tested in vitro for chronotropic activity in isolated right atria from guinea pig;No effect at a maximal concentration of 50 uM; type: functional; procedure, shortened: as §3
Cavia porcellus [10] = organism: Cavia porcellus; assay: The compound was tested in vitro for inotropic activity in isolated left atria from guinea pig. No effect at a maximal concentration of 20 uM,; type: functional
Procedure, shortened: (§4)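 Isolated left atria preparation. Tension max is the maximal increase in developed tension. […] EC50 was not calculated when tension max was below 250 mg. Bracketed values give the maximal concentration used, and no effect was recorded up to that concentration. Values are means ± SEM.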

Cavia porcellus [11] = organism: Cavia porcellus; assay: The compound was tested in vitro for inotropic activity expressed as the maximal increase in developed tension. in isolated left atria from guinea pig,No effect at a maximal concentration of 20 uM; type: functional; procedure, shortened: as §4
Canis familiaris [12] = assay: In vivo contractility in anesthetized dog expressed as dose which produced a 50% increase in dP/dt max from the control value; type: functional, Canis lupus familiaris
Cavia porcellus [13] = organism: Cavia porcellus; assay: The compound was tested in vitro for inotropic activity in isolated left atria from guinea pig;No effect at a maximal concentration of 50 uM,; type: functional; procedure, shortened: as §4
Cavia porcellus [14] = organism: Cavia porcellus; assay: The compound was tested in vitro for inotropic activity expressed as the maximal increase in developed tension. in isolated left atria from guinea pig;No effect at a maximal concentration of 50 uM; type: functional; procedure, shortened: as §2
Canis familiaris [15] = assay: In vivo contractility in conscious dog expressed as dose which produced a 50% increase in dP/dt max from the control value;No effect up to 1 mg/kg; type: functional, organism-based; parameters: dose 1 mg/kg; conditions: Canis lupus familiaris; procedure, shortened: as §1

Row | EC50 (Cavia porcellus [4]) | EC50 (Cavia porcellus [6]) | SMILES | ED25 (Canis familiaris [1]) | ED50 (Canis familiaris [2]) | ED50 (Canis familiaris [3]) | Ionotropic activity (Cavia porcellus [5]) | Rate max (Cavia porcellus [7]) | other results
1 | 4.7 µM | 22 µM | Cc1[nH]c(=O)c(C#N)cc1-c1ccncc1 [MILRINONE] | 1 mg/kg | 0.15 mg/kg | 2 mg/kg | 580 mg | 70 beats min-1 | 
2 | > 50 µM |  | c1ccc(-c2nc3cc(-n4ccnc4)ccc3[nH]2)nc1 |  | > 3 mg/kg |  | 170 mg |  | ED25 (Canis familiaris [8]): 3 mg/kg; EC50 (Cavia porcellus [9]): Not Active
3 | 34 µM | 20 µM | O=C1CCC(c2ccc(Nc3ccncc3)cc2)=NN1 [SENAZODAN] | 0.1 mg/kg | 0.009 mg/kg | 0.1 mg/kg | 410 mg | 39 beats min-1 | 
4 |  |  | c1ccc(Nc2ncccc2-c2nc3cc(-n4ccnc4)ccc3[nH]2)cc1 |  |  |  |  |  | EC50 (Cavia porcellus [10]): Not Active; Ionotropic activity (Cavia porcellus [11]): inactive
5 | 31 µM | 100 µM | COc1cc([S+](C)[O-])ccc1-c1nc2cccnc2[nH]1 (stereo not drawn) [SULMAZOLE] | 5 mg/kg | 1 mg/kg | 10 mg/kg | 600 mg | 88 beats min-1 | 
6 |  |  | Cc1cc2[nH]c(-c3ccc(-n4ccnc4)cc3)nc2cc1-n1ccnc1.Cl.O | > 3 mg/kg |  |  |  |  | Contractility (Canis familiaris [12]): > 3 mg/kg; EC50 (Cavia porcellus [13]): Not Active; Ionotropic activity (Cavia porcellus [14]): inactive
7 |  |  | c1cc(-c2nc3c[nH]c(-n4ccnc4)nc-3n2)ccn1 |  |  |  |  |  | ED50 (Canis familiaris [15]): inactive
